Active and inactive are the calls of the source. The calls are words filed in the database; no cut-off is given here.
Assays:
[1] = Metabolic stability in monkey plasma assessed as half life at 1 uM measured upto 120 mins by LC-MS/MS analysis; assay type: ADME, cell-free, Macaca mulatta; conditions: rhesus monkey, 2 h
Outline: (§1)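 Compound at 1 μM final in pre-warmed plasma of each species, 37 °C for up to 2 h. ACN/IS quench at 0, 5, 15, 30, 60 and 120 min; LC/MS. Procaine as reference (benfluorex for rat). t1/2 = 0.693/slope of ln(fraction remaining) versus time.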

VCaP [2] = assay: Induction of androgen receptor degradation in human VCaP cells at 100 nM pretreated with ARi-12 for 2 hrs followed by compound addition and 3 hrs by Western blot analysis; assay type: functional, cell-based; conditions: time 5.0 hrs
Outline: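 LNCaP or VCaP cells pretreated 2 h with DMSO, ARi-12 (10 μM), thalidomide (10 μM), MG-132 (3 μM) or MLN4924 (0.5 μM), then given degrader at 100 nM for 3 h. AR measured by Western blot with GAPDH as loading control.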

[3] = Oral bioavailability in Beagle dog at 3 mg/kg measured up to 24 hrs by LC-MS/MS analysis; assay type: ADME, organism-based, Canis lupus familiaris; conditions: in vivo
Outline: (§2)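 Male Beagle dogs. IV 1 mg/kg in 10% PEG400 + 90% PBS (pH 8.0); PO 3 mg/kg in 90% PEG400 + 10% Cremophor. Plasma PK to 24 h; F from IV and PO exposure.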

[4] = Volume of distribution at steady state in Beagle dog at 1 mg/kg, iv measured upto 24 hrs by LC-MS/MS analysis; assay type: ADME, organism-based, Canis lupus familiaris; conditions: in vivo; outline: as §2
[5] = Metabolic stability in human liver microsomes assessed as half life at 1 uM measured upto 45 mins in presence of NADPH by LC-MS/MS analysis; assay type: ADME, Microsome; conditions: 0.75 h
Outline: (§3)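 Pooled liver microsomes from each species: 1 μM compound with 0.5 mg/mL microsomes and 1.7 mM NADPH in 0.1 M K-phosphate, pH 7.4, 5 mM MgCl2, 37 °C. Sampled at 0, 5, 10, 15, 30 and 45 min with cold ACN quench. No-NADPH incubation as negative control; ketanserin as positive control. LC-MS/MS; half-life from ln(remaining) versus time.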

[6] = target: Androgen receptor (Homo sapiens) (UniProt P10275); assay: In vivo induction of androgen receptor degradation in human VCaP cells xenografted in CB17 SCID mouse assessed as reduction in AR protein level at 12.5 mg/kg, po measured after 6 hrs by […] analysis; design: scale not given: the % may be the effect or the level left
[7] = Volume of distribution at steady state in ICR mouse at 2 mg/kg, iv measured upto 24 hrs by LC-MS/MS analysis; assay type: ADME, organism-based; conditions: in vivo
Outline: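 Male ICR mice. IV 2 mg/kg and PO 5 mg/kg, both in 10% PEG400 + 90% PBS adjusted to pH 8.0. Plasma sampled to 24 h; F from IV and PO exposure.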

VCaP [8] = assay: Antitumor activity against human VCaP cells xenografted in CB17 SCID mouse assessed as tumor growth inhibition at 30 mg/kg, po administered for 21 days; assay type: functional; conditions: 504 h, time 21 day, read-out: TGI
VCaP [9] = assay: Antitumor activity against human VCaP cells xenografted in CB17 SCID mouse assessed as tumor growth inhibition at 15 mg/kg, po administered for 21 days; assay type: functional; conditions: 504 h, time 21 day, read-out: TGI
[10] = Metabolic stability in rat plasma assessed as half life at 1 uM measured upto 120 mins by LC-MS/MS analysis; assay type: ADME, cell-free; conditions: 2 h; outline: as §1
[11] = Half life in Beagle dog at 3 mg/kg, po measured up to 24 hrs by LC-MS/MS analysis; assay type: ADME, organism-based, Canis lupus familiaris; conditions: in vivo
Outline: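 Male Beagle dogs dosed orally at 3 mg/kg in 90% PEG400 + 10% Cremophor.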

[12] = Metabolic stability in monkey liver microsomes assessed as half life at 1 uM measured upto 45 mins in presence of NADPH by LC-MS/MS analysis; assay type: ADME, Macaca mulatta, Microsome; conditions: rhesus monkey, 0.75 h; outline: as §3
[13] = target: T1, Androgen receptor (Homo sapiens) (UniProt P10275); assay: Induction of androgen receptor degradation in human VCaP cells at 0.1 uM after 24 hrs by Western blotting analysis relative to control; assay type: cell-based
T1 sequence (whole entry): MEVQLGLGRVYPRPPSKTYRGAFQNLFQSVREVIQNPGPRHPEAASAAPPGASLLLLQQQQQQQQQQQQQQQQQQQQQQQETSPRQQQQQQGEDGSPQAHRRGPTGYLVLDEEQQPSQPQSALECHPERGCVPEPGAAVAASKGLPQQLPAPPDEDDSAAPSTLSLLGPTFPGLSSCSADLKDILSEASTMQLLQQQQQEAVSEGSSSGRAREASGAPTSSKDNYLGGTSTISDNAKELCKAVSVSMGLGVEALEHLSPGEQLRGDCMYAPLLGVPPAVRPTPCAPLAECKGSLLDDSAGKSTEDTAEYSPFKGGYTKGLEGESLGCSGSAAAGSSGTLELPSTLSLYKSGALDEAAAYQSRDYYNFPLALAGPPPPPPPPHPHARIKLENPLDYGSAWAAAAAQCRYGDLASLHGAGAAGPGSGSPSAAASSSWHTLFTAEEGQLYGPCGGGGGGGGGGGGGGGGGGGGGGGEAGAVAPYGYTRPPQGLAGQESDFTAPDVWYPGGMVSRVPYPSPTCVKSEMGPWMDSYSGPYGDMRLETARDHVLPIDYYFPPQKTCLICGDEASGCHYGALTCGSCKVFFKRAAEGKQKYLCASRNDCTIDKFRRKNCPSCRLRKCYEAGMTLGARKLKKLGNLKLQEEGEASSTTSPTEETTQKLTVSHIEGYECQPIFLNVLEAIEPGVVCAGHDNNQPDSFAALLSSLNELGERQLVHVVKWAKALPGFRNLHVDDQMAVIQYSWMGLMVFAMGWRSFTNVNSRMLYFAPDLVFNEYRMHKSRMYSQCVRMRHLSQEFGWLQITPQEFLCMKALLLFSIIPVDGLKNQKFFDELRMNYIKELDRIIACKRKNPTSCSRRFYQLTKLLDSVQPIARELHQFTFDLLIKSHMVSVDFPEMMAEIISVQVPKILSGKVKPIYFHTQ
Outline: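 VCaP cells treated for 24 h at 10, 100 or 1000 nM. AR protein measured by Western blotting.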

[14] = Plasma protein binding in monkey at 1 uM after 5 hrs by equilibrium dialysis based LC-MS/MS analysis; assay type: ADME, cell-free, Macaca mulatta; conditions: rhesus monkey
Outline: (§4)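 Equilibrium dialysis of pooled plasma of each species spiked at 1 μM against 0.1 M sodium phosphate, pH 7.4. 5 h at 37 °C with shaking at 60 rpm. Both sides matrix-matched, ACN/IS quench, LC/MS. % bound = 100 − (buffer/plasma peak-area ratio × 100); recovery also calculated. Warfarin as reference.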

[15] = Half life in Beagle dog at 1 mg/kg, iv measured upto 24 hrs by LC-MS/MS analysis; assay type: ADME, organism-based, Canis lupus familiaris; conditions: in vivo
Outline: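 Male ICR mice (2 mg/kg), male SD rats (1 mg/kg) or male Beagle dogs (1 mg/kg) given a single intravenous dose in 10% PEG400 + 90% PBS adjusted to pH 8.0 with NaOH.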

[16] = Plasma protein binding in dog at 1 uM after 5 hrs by equilibrium dialysis based LC-MS/MS analysis; assay type: ADME, cell-free, Canis lupus familiaris; outline: as §4

For `C[C@H]1CC2(CCN(c3ccc(C(=O)N4CCN(C5CN(c6ccc7c(c6)C(=O)N(C6CCC(=O)NC6=O)C7=O)C5)CC4)cc3)CC2)CN1c1ccc(C#N)c(Cl)c1` (stereo partly specified), the t1/2 [1] was over 2 h, the Activity (VCaP [2]) was “inactive” and the F [3] was 46%. For the same compound, the Vdss [4] was 2.8 L/kg, the t1/2 [5] was over 1 h and the Activity [6] was 73%. The Vdss [7] was 1.3 L/kg, the inhibition in vivo at 30 mg/kg (VCaP [8]) was 80% and the inhibition in vivo at 15 mg/kg (VCaP [9]) was 61%. The t1/2 [10] was over 2 h, the t1/2 [11] was 3.4 h and the t1/2 [12] was over 1 h. It also gave an Activity [13] of over 95%, a PPB [14] of 99.2% and a t1/2 [15] of 8.9 h. For the same compound, the PPB [16] was 99.3%.
